ANO1 activ – mouse TMEM16A channel activation, primary screen. Q8BHY3. HEK293 TMEM16A/YFP-H148Q/I152L, iodide quench fluorescence; hits give low values. B-score at 10 µM. actives 0.3% (n = 340,000). AID 623877;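 active = fluorescence-ratio B-score plate-corrected deviation score at least 3 library SD below zero, with starting fluorescence score within 5 deviations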;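 note: channel opened by trigger with iodide after compound preincubation; score built on the fluorescence ratio of max minus min over baseline; more negative score means more quench and so TMEM16A activation or potentiation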
Target sequence (Q8BHY3 whole entry, looked up): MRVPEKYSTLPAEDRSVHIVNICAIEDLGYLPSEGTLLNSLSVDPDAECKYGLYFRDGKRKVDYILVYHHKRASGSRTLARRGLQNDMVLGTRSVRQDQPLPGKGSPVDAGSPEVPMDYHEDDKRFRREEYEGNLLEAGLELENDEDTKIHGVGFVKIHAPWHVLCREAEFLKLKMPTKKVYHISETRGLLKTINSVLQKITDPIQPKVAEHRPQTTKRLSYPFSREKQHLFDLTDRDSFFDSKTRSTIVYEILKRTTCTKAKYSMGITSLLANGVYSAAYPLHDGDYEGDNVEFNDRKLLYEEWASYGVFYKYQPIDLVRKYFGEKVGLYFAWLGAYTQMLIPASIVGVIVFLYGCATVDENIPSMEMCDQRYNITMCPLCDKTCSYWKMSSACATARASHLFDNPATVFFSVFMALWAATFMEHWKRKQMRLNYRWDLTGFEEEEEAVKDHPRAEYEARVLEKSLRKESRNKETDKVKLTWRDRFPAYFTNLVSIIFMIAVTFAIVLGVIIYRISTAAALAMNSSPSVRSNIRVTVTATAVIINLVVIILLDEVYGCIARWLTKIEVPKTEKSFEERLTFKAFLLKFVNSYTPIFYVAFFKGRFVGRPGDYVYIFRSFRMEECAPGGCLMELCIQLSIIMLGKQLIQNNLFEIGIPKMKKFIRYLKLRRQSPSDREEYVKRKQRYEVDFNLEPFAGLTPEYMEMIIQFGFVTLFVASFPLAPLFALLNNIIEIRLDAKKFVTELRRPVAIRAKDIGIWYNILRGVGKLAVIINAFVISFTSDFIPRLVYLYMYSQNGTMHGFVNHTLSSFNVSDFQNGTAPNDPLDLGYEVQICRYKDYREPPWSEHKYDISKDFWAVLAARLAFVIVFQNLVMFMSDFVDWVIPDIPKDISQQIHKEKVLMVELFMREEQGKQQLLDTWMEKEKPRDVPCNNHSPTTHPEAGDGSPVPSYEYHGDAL
IMP-1 inhibitor – blocks Pseudomonas aeruginosa IMP-1 metallo-beta-lactamase | inhibition, % at 5.6 µM | actives 0.45% (n = 290,000) | purified IMP-1, nitrocefin hydrolysis, epi-absorbance fluorescence;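 active = inhibition above the mean plus 3 SD of all compounds in the same screening run, cut at about 4.5% in these data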
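Assay system: purified recombinant IMP-1 beta-lactamase. Input: IMP-1 0.2 nM before substrate addition. Buffer or medium: Zinc- and detergent-supplemented HEPES buffer, pH 7.1. Schedule: 25 °C, 15 min preincubation, 25 min reaction. Signal: Epi-absorbance fluorescence, 480 nm excitation, 530 nm emission. Evaluation: percent inhibition from optical density relative to buffer-blank wells.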
CHT block – human CHT choline transport inhibition | Q9GZV3 | CHT-expressing cells, membrane potential dye, choline response; hits give low values | B-score at 10 µM | actives 0.86% (n = 310,000) | AID 488975;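 active = B-score over 3 SD under the library average, and starting fluorescence ratio not unusually high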;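 note: choline stimulus applied at its EC90 after an EC20 pre-addition; B-score computed on integrated fluorescence ratio after choline addition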
TMEM16A inh – inhibitors of mouse TMEM16A calcium-activated chloride channel | HEK293 TMEM16A/YFP iodide influx fluorescence, ionomycin | normalized B-score (activity score, 25-100; higher = stronger inhibition) at 10 µM | actives 1.2% (n = 310,000) | Q8BHY3;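 active = ratio plate-corrected score three or more library SD toward inhibition, starting fluorescence score within five deviations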;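 note: score derived from kinetic fluorescence span divided by baseline fluorescence per well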
VIM-2 inh – blocks Pseudomonas aeruginosa VIM-2 metallo-beta-lactamase; purified VIM-2, nitrocefin hydrolysis, epi-absorbance fluorescence; inhibition, % at 5.6 µM; actives 0.89% (n = 290,000); AID 1527;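 active = inhibition above the mean of all tested compounds plus 3 SD, cutoff set per screening run, cut at about 7.5% in these data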;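 note: red hydrolysis product quenches plate fluorescence so inhibitors raise well fluorescence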
CHT allo act – human CHT allosteric activation | B-score at 10 µM | CHT-expressing cells, membrane potential dye, choline EC20; hits give high values; LV-AA mutant CHT in HEK293 cells | Q9GZV3 | actives 0.49% (n = 310,000);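 active = initial fluorescence not abnormally high and integrated response B-score, plate-corrected, over 3 SD above library mean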
CHT block conf – confirmation of human choline transporter CHT inhibitors; CHT activity remaining % of control (hits give low values), % at 10 µM; AID 493221; CHT-expressing cells, choline membrane potential dye; LV-to-AA substituted CHT, HEK293 cells; shares compounds with CHT block; actives 70% (n = 2,400);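 active = choline transporter activity left, mean of duplicates at 10 µM, below buffer-only control mean minus 3 SD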;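 note: depolarization triggered by choline at its EC90 following an EC20 pre-addition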
HEK293 MPD ctr – counter-screen for CHT inhibitors: effect in parental HEK293 cells. shares compounds with CHT block. membrane potential dye, choline response; active = decrease or increase beyond buffer ±3SD. membrane potential ratio readout (active if shifted either direction beyond buffer ±3SD; no single direction) at 10 µM. actives 4% (n = 2,400). AID 493222;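 note: parental cells lack the transporter so any hit is non-specific; ratio is peak minus trough fluorescence over baseline after EC90 choline challenge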
Large screens that a line does not name were inactive (follow-up assays come after a bar, where shown). Hits are enriched below; roughly 3.4% of the tested compounds scored in any of these assays.

CCOc1cc(NC(=S)NC)c(OCC)cc1NC(=O)c1ccco1	none
O=C1COc2ccc(C(=O)COC(=O)c3cc(S(=O)(=O)NCc4ccccc4)ccc3O)cc2N1	none
Cc1cccc(NC(=O)C2(c3ccccc3)CC2(Cl)Cl)c1 (configuration not stated)	none
CCc1cc(=O)oc2cc(C)cc(OC(C)C(=O)NCCN3CCOCC3)c12 (configuration not stated)	none
Cc1ccc(C(C)C)cc1OCC(=O)NCCCn1ccnc1	none (no result: IMP-1 inhibitor, CHT block, TMEM16A inh, VIM-2 inh, CHT allo act)
CC1=NOC(=O)/C1=C\c1ccc(-c2ccc(Cl)c(C(=O)O)c2)o1	none (no result: CHT block, TMEM16A inh, CHT allo act)
Oc1c(Br)cc(Br)cc1C=NCc1ccc(F)cc1	CHT block -7.07 | CHT block conf 56.7% | HEK293 MPD ctr inactive
COc1ccc(CN(C(=O)c2ccco2)c2ccccc2)cc1	CHT block -5 | CHT block conf inactive | HEK293 MPD ctr inactive
O=C(O)COc1ccc(/C=C/c2nc(-c3ccccc3O)n[nH]2)cc1	none
Cc1cccc(NC(=O)CN2C(=O)NC3(CCCC3)C2=O)n1	none (no result: IMP-1 inhibitor, VIM-2 inh)
O=C(c1ccco1)N1CCN(C(c2cccs2)c2nnnn2C2CCCC2)CC1 (configuration not stated)	CHT block -7.8 | CHT block conf inactive | HEK293 MPD ctr inactive
CC1CC(C)(C)N(C(=O)CN2C(=O)c3ccccc3C2=O)c2ccccc21 (configuration not stated)	ANO1 activ -6.2, CHT block -16 | CHT block conf 62% | HEK293 MPD ctr inactive
CCCn1nc2cc(C(=O)NCc3ccc(C)cc3)ccc2c1OCC	CHT block -5.6 | CHT block conf 56% | HEK293 MPD ctr inactive
O=[N+]([O-])c1cccc(/C=N/NC2CCS(=O)(=O)C2)c1 (configuration not stated)	none
Cc1ccc(NC(=O)COc2ccccc2C=O)cc1Cl	none
CCCCCc1cc(=O)oc2c(C(CCN3CCCCC3)c3cc(OC)c(OC)c(OC)c3)c(OC)cc(OC)c12 (configuration not stated)	CHT block -6.1 (no result: IMP-1 inhibitor, VIM-2 inh) | CHT block conf 51% | HEK293 MPD ctr inactive
Cc1nn(C)c(C)c1CN(C)S(=O)(=O)c1ccc2ccccc2c1	CHT block -5.1 | CHT block conf 51% | HEK293 MPD ctr inactive
O=C(c1ccc(COc2ccccc2[N+](=O)[O-])o1)N1CCCCCC1	CHT block -6.1 | CHT block conf 69% | HEK293 MPD ctr inactive
CCn1c(SCC(=O)N2CCCc3ccccc32)nc2ccccc2c1=O	CHT block -6.1 | CHT block conf inactive | HEK293 MPD ctr inactive
c1ccc(-n2nnc3c(N4CCOCC4)ncnc32)cc1	none
CC1CCN(S(=O)(=O)c2ccc3c(c2)N(CC(=O)NCCCN2CCCCC2C)C(=O)CS3)CC1 (configuration not stated)	CHT block -5.5 | CHT block conf 44% | HEK293 MPD ctr inactive
CCn1cc(C(=O)N(CCC(C)C)c2c(N)n(Cc3ccccc3)c(=O)[nH]c2=O)c(=O)c2ccc(C)nc21	CHT block -10.2 | CHT block conf 49.5% | HEK293 MPD ctr inactive
CCOc1cc(/C=N/NC(=O)CN2CCCCC2)ccc1OCc1cccc(Cl)c1	CHT block -6.6 | CHT block conf 49% | HEK293 MPD ctr inactive
COc1ccc(CNS(=O)(=O)c2ccc3c(c2)CC(C)N3C(=O)C2CC2)cc1 (configuration not stated)	CHT block -5 | CHT block conf inactive | HEK293 MPD ctr inactive
C#CCOCCOCCOCCNc1nc(N2CCN(C(=O)CCCCCCCCCCNC(=O)Cn3cc(CCCCCN)nn3)CC2)nc(N2CCN(C(=O)CCCCCCCCCCNC(=O)[C@H](CO)n3cc(CCCCCN)nn3)CC2)n1	none (no result: IMP-1 inhibitor, VIM-2 inh)
CC(=O)Nc1ccc(-c2nc3cc(Cl)ccc3o2)cc1	none
COC(=O)[C@]1(C)CCC[C@@]2(C)C3CC[C@@]4(C)C[C@]3(CCC21)CC(=O)N4 (some centres not stated)	none (no result: IMP-1 inhibitor, CHT block, TMEM16A inh, VIM-2 inh, CHT allo act)
CN(C)N=Nc1ccc(S(N)(=O)=O)cc1	none
CC(C)N(C)CCOC(=O)C1COc2ccccc2O1 (configuration not stated)	CHT block -6 | CHT block conf 7.5% | HEK293 MPD ctr inactive
O=C(COC(=O)C1CCN(c2ccc(C(F)(F)F)cn2)CC1)NCc1ccccc1	none (no result: IMP-1 inhibitor, CHT block, TMEM16A inh, VIM-2 inh, CHT allo act)
COc1cc(C(=O)NCCCN(C)C)ccc1OCC(=O)Nc1cccc(C(F)(F)F)c1	none
Cc1cc(S(=O)(=O)NCc2ccncc2)c(C)cc1Br	CHT block -5 | CHT block conf 67% | HEK293 MPD ctr inactive
O=C(O)CC1=C(Nc2ccccc2)C(=O)N(c2ccccc2)C1c1ccc(Br)cc1 (configuration not stated)	CHT block -5.9 | CHT block conf 25% | HEK293 MPD ctr inactive
COc1cc(C(=O)OCC2CC(c3ccccc3)=NO2)cc(OC)c1OC (configuration not stated)	none | CHT block conf inactive | HEK293 MPD ctr inactive
CCCCC1C(=O)CC[C@H]2[C@@H]1CC(=O)[C@@H]2C/C=C\CCCC(=O)O (some centres not stated)	CHT block -5.5 | CHT block conf 34.2% | HEK293 MPD ctr inactive
CC1=CC(=C2C(=O)c3ccccc3C2=O)C=C(C)O1	none
CCCCCCCNC(=O)CN1C(=O)CSc2ccc(S(=O)(=O)N3CCOCC3)cc21	none
O=C(NC1CCCCC1)N(Cc1ccccc1)Cc1ccco1	CHT block -5.6 | CHT block conf 70% | HEK293 MPD ctr inactive
CCn1ncc(Br)c1C(=O)NC(C)c1ccccc1 (configuration not stated)	CHT block -5.84 | CHT block conf inactive | HEK293 MPD ctr inactive
O=C(O)c1ccccc1-c1ccccc1C(=O)Nc1ccc(-c2nc3cc(Cl)ccc3o2)cc1	CHT block -7.5 | CHT block conf 55% | HEK293 MPD ctr inactive
CCN(CC)S(=O)(=O)c1ccc(OC)c(NC(=S)Nc2ccc(C)c(C)c2)c1	CHT block -6 | CHT block conf 53% | HEK293 MPD ctr inactive
COc1ccc(CN2CCNC(=O)C2CC(=O)NCCCC2CCCC2)c(F)c1 (configuration not stated)	none
CCCN1CCN(CCCNC(=O)c2ccc3nc(N4CCCCC4)sc3c2)CC1	none
O=C(O)CN1C(=O)/C(=C\c2cc(Br)ccc2OCc2ccc(Cl)cc2)SC1=S	none
CC(Nc1cc(N2CCNCC2)ccc1[N+](=O)[O-])c1ccccc1 (configuration not stated)	CHT block -6.4 | CHT block conf 35% | HEK293 MPD ctr 2.7

Screens: PubChem BioAssay, several laboratories
